High-throughput results: PubChem BioAssay, several laboratories
An excerpt weighted towards active compounds, which were near 3% of everything screened.
UBC13 inh: UBC13 polyubiquitin chain formation inhibitors, primary screen, biochemical, TR-FRET, uHTS; Ubiquitin-conjugating enzyme E2 N (Homo sapiens), P61088; inhibition, % at 20 µM; 0.47% of 330,000 active; AID 485273, 2010; in the data active = inhibition above about 45%, passing the limit was not always enough
Target sequence (P61088 whole entry, looked up): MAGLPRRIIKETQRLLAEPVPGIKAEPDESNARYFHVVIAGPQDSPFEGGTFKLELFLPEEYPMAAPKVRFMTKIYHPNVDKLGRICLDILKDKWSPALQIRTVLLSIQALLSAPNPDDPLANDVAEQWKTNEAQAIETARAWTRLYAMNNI
beta cell repl: inducers of MIN6 beta-cell proliferation, primary screen, ATP luminescence, uHTS; MIN6 cells proliferation, ATPlite luminescence, 48 h; cells starved in 0.2% serum; 100% = growth in 10% serum; proliferation, % at 10 µM; 0.29% of 330,000 active; AID 2380, 2010;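 active = compounds whose signal lies at least 3.5 SD above the mean of all wells on their plate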;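 note: 0% = DMSO-treated cells in low-serum medium and 100% = 10% serum control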
Apaf-1 inh: inhibitors of human Apaf-1 apoptosome, primary screen, biochemical, DEVD-Rh110 fluorescence, uHTS; Apoptotic protease-activating factor 1 (Homo sapiens), O14727; reconstituted apoptosome caspase-3 activity; inhibition, % at 20 µM; 0.71% of 330,000 active; active = inhibition of at least 40% at 20 µM;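 note: plate controls were DMSO wells for no effect and DEVD-CHO caspase inhibitor wells for full effect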
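detection = Rh110 fluorescence intensity | test system = biochemical Apaf-1 apoptosome reconstitution | also added = cytochrome c and DEVD-Rh110 substrate | schedule = 30 min plus 50 min, RT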
MPTP block: mitochondrial permeability transition pore inhibitors, primary screen, biochemical, isolated mouse mitochondria, absorbance; inhibition, % at 10 µM; 1.4% of 360,000 active; Ca2+ swelling absorbance, 30 min;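 active = inhibition of 50% or more, scaled per plate between neutral and stimulator controls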;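 note: 0% = DMSO wells given calcium and 100% = 1 mM EGTA wells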
Exocytosis inh: LAMP-1 surface exposure blockers, TALL-104 cells – cell-based, flow cytometry, MLPCN library, primary screen; 0.66% of 360,000 active; inhibition, % at 10 µM; TALL-104 LAMP-1 surface exposure; cells stimulated with thapsigargin and PMA; AID 651702, 2012;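 active = inhibition above about 55%, limit read from the data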
iPSC survival up: enhancers of single-cell hiPSC survival, primary screen, ATPlite luminescence; AID 602274, 2012; 100% = ROCK inhibitor wells, 0% = DMSO; survival enhancement, % at 20 µM; 0.044% of 360,000 active; in the data active = survival enhancement above about 18%;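 note: cells exposed to compounds for 16 hours before the ATP read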
Rh123 counter: fluorescence retest of MPTP screen hits in isolated mitochondria, single concentration; shares compounds with MPTP block; inhibition, % at 10 µM; 78% of 5,000 active; membrane potential, Rhodamine 123 fluorescence; AID 624504, 2012; in the data active = inhibition above about 22%;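 note: 0% = DMSO vehicle and 100% = positive control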
MPTP abs DR: mitochondrial permeability transition pore inhibitors, dose response, biochemical, absorbance, uHTS hits; shares compounds with MPTP block; isolated mitochondria swelling; IC50, µM; 58% of 780 active; AID 651561, 2012; in the data active = IC50 below about 20 µM
MPTP counter DR: fluorescent counter-screen in isolated mitochondria, dose response, counter-screen for MPTP inhibitor project, biochemical, fluorescence, uHTS hits | shares compounds with MPTP block | isolated mitochondria counterscreen, fluorescence read-out | IC50, µM | 49% of 780 active | AID 651564, 2012; in the data active = IC50 below about 80 µM
An asterisk follows results filed as active; i = inactive; · = not tested or not shown.

SMILES | UBC13 inh | beta cell repl | Apaf-1 inh | MPTP block | Exocytosis inh | iPSC survival up | Rh123 counter | others
Cc1ccc(NC(=O)Nc2nc3ccc(S(C)(=O)=O)cc3s2)cc1 | 2 | -4 | 5 | 65* | -2 | 0 | 70*
CN(C)C(CNc1ccc(C(F)(F)F)cn1)c1ccccc1 (stereo not drawn) | 3 | -1 | 3 | 68* | 1 | 0 | -4 | MPTP abs DR=i;MPTP counter DR=>80
CCOC(=O)c1c(NC(=O)CSc2ncnc3ccccc23)sc(C(C)=O)c1C | 4 | -3 | 1 | 58* | 1 | 2 | 4
Cc1ccc(-n2nnnc2-c2ccccc2)cc1 | 11 | 4 | -16 | 4 | 1 | 0 | ·
COc1ccccc1OCCCCN1CCN(C(c2ccccc2)c2ccccc2)CC1 | 17 | -5 | 32 | 82* | -1 | -1 | -7 | MPTP abs DR=i;MPTP counter DR=65*
CN(C)S(=O)(=O)N1CCc2ccc(NC(=O)c3ccc(C(F)(F)F)cc3)cc2C1 | -8 | -3 | 14 | 25 | 5 | 0 | ·
O=C(CSc1nc2ccc(Cl)cc2[nH]1)c1ccc2c(c1)OCO2 | -5 | -4 | -21 | 1 | -3 | 3 | ·
CCCCN1/C(=C/c2ccc3ccccc3[n+]2CC)Sc2ccccc21 | -207 | -5 | 18 | 94* | 74* | -1 | 104*
Cc1cccc(C(=O)Nc2nsc(N)n2)c1 | -29 | -1 | -2 | 0 | 1 | 0 | ·
CCSc1nnc(NC(=O)Nc2cccc(C)c2)s1 | -4 | -6 | 7 | 82* | 12 | 1 | 84*
COc1ccc(NC(=S)N2CCN(c3ccc4c(c3)C3CCN(C(=O)OCc5ccccc5)C4C3)CC2)c(OC)c1 (stereo not drawn) | · | · | · | -1 | -6 | 0 | ·
Cc1ccc(-c2nc3c4ccccc4ccn3c2CC2CCCCC2)cc1 | · | · | · | 1 | -4 | 0 | ·
CCOc1ccc(NC(=O)Nc2ccc3nsnc3c2)cc1 | 3 | -2 | 0 | 91* | -3 | 2 | 89*
O=[N+]([O-])c1ccccc1CNc1ccc(F)c(Cl)c1 | 1 | 0 | 0 | 76* | 1 | -2 | 80*
CC[C@H](C)[C@H]1CNC(=O)C(=O)N1CC1CCN(CCCc2ccc(OC)c(OC)c2)CC1 | · | · | · | 0 | -2 | 4 | ·
CCCCOc1ccc(C(=O)NCC(=O)NCC(c2ccc(OC)cc2)N2CCOCC2)cc1 (stereo not drawn) | 11 | 1 | 23 | -1 | 3 | 0 | ·
COC(=O)c1ccc(NC(=O)Nc2ccc(F)c(Cl)c2)cc1 | -2 | -6 | 3 | 91* | 9 | 2 | 83*
N#Cc1ccc(C2=NC(C(F)(F)F)(C(F)(F)F)c3c(n(Cc4ccco4)c(=O)[nH]c3=O)N2)cc1 | -2 | -4 | -7 | 84* | 4 | 4 | 84*
Cc1ccc(SCc2nnc(NC(=O)c3ccccc3)s2)cc1 | -10 | -2 | 24 | -1 | -5 | -1 | ·
CC1=C(C(=O)OC(C)C)C2(O)C(=O)c3ccccc3C2(O)N1 (stereo not drawn) | -10 | 0 | 12 | 0 | -3 | 1 | ·
CC(=O)c1ccc(N2CCC(c3cc(-c4ccc(Cl)cc4Cl)n[nH]3)CC2)c([N+](=O)[O-])c1 | -18 | -7 | 19 | 74* | -3 | -1 | 68*
CC1CCC(CN2C(Nc3ccccc3)=NC[C@@H]2C)CC1 (stereo partly drawn) | 10 | 5 | -1 | -3 | 0 | -1 | ·
CN(CCc1ccccc1)C(=O)CCc1nnc(Cc2ccc3c(c2)OCO3)o1 | 2 | 4 | -3 | 0 | 15 | 1 | ·
N=c1c(S(=O)(=O)c2ccc(Cl)cc2)cc2c(=O)n3ccccc3nc2n1CCN1CCOCC1 | 8 | -1 | -1 | 60* | -1 | -1 | 18 | MPTP abs DR=>100;MPTP counter DR=>80
CC1(C)CC(=O)C(=Cc2cn(-c3ccccc3)nc2-c2ccccc2)C(=O)C1 | -1 | -4 | -5 | 76* | 56* | 0 | -3 | MPTP abs DR=i;MPTP counter DR=5.7*
SMILES | UBC13 inh | beta cell repl | Apaf-1 inh | MPTP block | Exocytosis inh | iPSC survival up | Rh123 counter | others
Cc1ccc(C23CC4CC(CC(NC(=O)N5CCN(C)CC5)(C4)C2)C3)cc1 | 16 | -4 | 19 | 71* | 10 | -2 | -12 | MPTP abs DR=16*;MPTP counter DR=>80
CC1CCN(S(=O)(=O)c2ccc(NC(=O)N3c4ccccc4Sc4ccccc43)cc2)CC1 | -11 | -1 | 5 | 3 | -2 | -2 | ·
CSC1=NSC2=NC(=O)/C(=C\c3cccs3)C(=N)N12 | · | · | · | 6 | 3 | -1 | ·
FC(F)(F)c1cnc(N2CCN(C(=S)NCc3ccccc3)CC2)c(Cl)c1 | 7 | -1 | 7 | 54* | -8 | 0 | 51*
Cn1nc(C(C)(C)C)cc1NC(=O)C1(C)CCN1C(=O)CCc1ccccc1 (stereo not drawn) | · | · | · | 0 | 0 | -2 | ·
COC(=O)C=CC(=NNc1ccccc1)c1ccccc1 | · | · | · | 2 | 2 | 0 | ·
CN1CCN(C(=O)C[C@H]2CC[C@H]3[C@@H](COC[C@@H](O)CN3Cc3cccc(F)c3)O2)CC1 | · | · | · | 26 | -6 | · | ·
Cc1ccc(S(=O)(=O)N2CCCC(C(=O)NC3CC3)C2)cc1 (stereo not drawn) | -5 | 0 | -4 | 0 | -15 | 0 | ·
Cc1ccc(NC(=O)CSc2nnc3ccc(-c4ccncc4)nn23)cc1 | -10 | -4 | 10 | 0 | -5 | 0 | ·
CNc1cc(-c2cc(OC)ccc2OC)ncn1 | · | · | · | 0 | 2 | 1 | ·
Cc1ccc(NC(=O)CCC(=O)c2cccs2)c(Br)c1 | 1 | 1 | 12 | 0 | 17 | 0 | ·
CN1CCC(=C2c3ccccc3C(O)c3ccccc32)CC1 (stereo not drawn) | -2 | -4 | 6 | 0 | 15 | 0 | ·
CC(=O)c1cccc(NC(=S)NCCC2=CCCCC2)c1 | -2 | -5 | 16 | 6 | -1 | -2 | ·
CCOC(=O)c1ccc(-c2c(C(=O)OCC)oc3cc(O)c(CC)cc3c2=O)o1 | 5 | -2 | 7 | 82* | 0 | 2 | 86*
O=C(NN1C(=O)c2cc(Br)ccc2NC1c1ccccc1Cl)c1ccncc1 (stereo not drawn) | 4 | -4 | -13 | 2 | 2 | 1 | ·
COc1ccc(NC(=O)COc2ccc(N(C)S(=O)(=O)c3ccc(Cl)cc3)cc2)cc1OC | -9 | -7 | 18 | 76* | -1 | 1 | 90*
N#Cc1ccc(CN2CCN(C(=O)CN3C(=O)NC4(CCCC4)C3=O)CC2)cc1 | 2 | 3 | 2 | 1 | 4 | 0 | ·
